10 compounds from ChEMBL document CHEMBL1629486, “Antimicrobial, antitumor and 5α-reductase inhibitor activities of some hydrazonoyl substituted pyrimidinones” (Eur J Med Chem, 2010) can be followed below.

Molecules are shown by their SMILES.

Data set [1] concerns Rattus norvegicus. The data set can be described thus: Effect on circulating testosterone and dihydrotestosterone level in sc dosed Sprague-Dawley rat by radioimmunoassay relative to anastrozole. Type of data set: functional. The gist of the method: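 Serum testosterone and DHT were measured by RIA in ether extracts of serum (0.5 mL serum, 2 mL diethyl ether, 60 s shaking), without chromatography, in rats dosed at several levels. Relative potency is the ED50 of anastrozole divided by the ED50 of the test agent, where ED50 is the dose giving 50% of the pharmacological response.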

The subject of the next data set is Escherichia coli. The data set can be described thus: Antimicrobial activity against Escherichia coli at 1 to 5 ug/ml by agar well diffusion method. In kind it is functional. The gist of the method: (§1)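 Agar well diffusion against bacteria and fungi. Inhibition zone is scored beyond the control: ++ 0.6–1.0 cm, + 0.1–0.5 cm, 0 no inhibition.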
Background: A growth-free zone around the sample is the usual read-out of agar diffusion tests.

The next data set relates to Staphylococcus aureus. The data set can be described thus: Antimicrobial activity against Staphylococcus aureus at 1 to 5 ug/ml by agar well diffusion method. Type of data set: functional. The gist of the method: as §1
The next data set relates to Aspergillus fumigatus. The data set can be described thus: Antimicrobial activity against Aspergillus fumigatus at 1 to 5 ug/ml by agar well diffusion method. Type of data set: functional. The gist of the method: as §1
The test system of a further data set is Bacillus subtilis. Kind of data set: Antimicrobial activity against Bacillus subtilis at 1 to 5 ug/ml by agar well diffusion method. In kind it is functional. The gist of the method:
as §1

Data set [2] is filed under the species Rattus norvegicus. The data set can be described thus: Acute toxicity in albino rat. In kind it is organism-based. To be noted: in vivo. The gist of the method: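 Male albino rats received injections of increasing doses. LD50 and LD90, the doses killing 50% and 90% of the animals, were calculated by the Austen and Brocklehurst method.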
A further data set deals with Pseudomonas aeruginosa. The data set can be described thus: Antimicrobial activity against Pseudomonas aeruginosa at 1 to 5 ug/ml by agar well diffusion method. In kind it is functional. The gist of the method: as §1
Data set [3] relates to Syncephalastrum racemosum. The data set can be described thus: Antimicrobial activity against Syncephalastrum racemosum at 1 to 5 ug/ml by agar well diffusion method. In kind it is functional. The gist of the method:
as §1

A further data set has as its system Penicillium italicum. Kind of data set: Antimicrobial activity against Penicillium italicum at 1 to 5 ug/ml by agar well diffusion method. In kind it is functional. The gist of the method:
as §1

The subject of data set [4] is Rattus norvegicus. The data set can be described thus: Effect on circulating testosterone and dihydrotestosterone level in sc dosed Sprague-Dawley rat by radioimmunoassay. Type of data set: functional. The gist of the method: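 Rats were given a range of doses of the 5α-reductase inhibitors. Serum testosterone and DHT were measured by radioimmunoassay with specific antisera, without prior chromatography. Serum (0.5 mL) was extracted with 2 mL peroxide-free diethyl ether by shaking for 60 s. Levels were compared with vehicle-treated controls, and ED50 was derived.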

For a further data set, the system named is Candida albicans. Kind of data set: Antimicrobial activity against Candida albicans at 1 to 5 ug/ml by agar well diffusion method. In kind it is functional. The gist of the method: as §1

As a reminder, the LD50 is the dose expected to kill half of the subjects tested. As usually defined, the ED50 is the midpoint of the dose-response relation. A lower ED50 goes with greater potency. `Cc1cccc(N/N=C(\C(=O)c2ccc(Cl)cc2)c2nc(C)cc(=O)[nH]2)c1`: the “Ratio ED50” value in the data set with Rattus norvegicus [1] stood at 6.264. For the same compound, the “diameter of the inhibition zone (DIZ)” value (in the data set with Escherichia coli; in the data set on Staphylococcus aureus; in the data set with Aspergillus fumigatus; in the data set on Bacillus subtilis; with Pseudomonas aeruginosa; in data set [3]) was 0 cm each time. The “diameter of the inhibition zone (DIZ)” value in the data set on Penicillium italicum and in the data set on Candida albicans was 0 cm in each case. For the same compound, in the data set listed under Rattus norvegicus [2], the LD50 turned out to be 2.555 mg/kg. The same compound showed an LD90 in the data set listed under Rattus norvegicus [2] of 3.98654 mg/kg. In the data set with Rattus norvegicus [4], this compound displayed an ED50 of 0.000174 mg/kg.

As for `CCOC(=O)c1ccc(N/N=C(\C(=O)c2ccc(Cl)cc2)c2nc(C)cc(=O)[nH]2)cc1`, in the data set with Rattus norvegicus [1], the “Ratio ED50” value was found to be 5.505. For the same compound, the “diameter of the inhibition zone (DIZ)” value (with Escherichia coli; in the data set with Staphylococcus aureus; in the data set with Aspergillus fumigatus; in the data set with Bacillus subtilis; in the data set on Pseudomonas aeruginosa; in data set [3]) was 0 cm in each case. For the same compound, the “diameter of the inhibition zone (DIZ)” value in the data set with Penicillium italicum and in the data set with Candida albicans was 0 cm throughout. Also, in the data set filed under Rattus norvegicus [2], the LD50 was determined as 2.34133 mg/kg. The LD90 in the data set listed under Rattus norvegicus [2] stood at 3.21717 mg/kg. This compound also had an ED50 in the data set with Rattus norvegicus [4] of 0.000198 mg/kg.

Take `CC(C)(C#N)c1cc(Cn2cncn2)cc(C(C)(C)C#N)c1` [ANASTROZOLE]: the “Ratio ED50” value with Rattus norvegicus [1] was determined as 1.

As to `O=C(N[C@H](CO)[C@H](O)c1ccc([N+](=O)[O-])cc1)C(Cl)Cl` [CHLORAMPHENICOL], the “diameter of the inhibition zone (DIZ)” value in the data set with Escherichia coli is listed as 0.6 cm; with Staphylococcus aureus, 0.6 cm; with Bacillus subtilis, 1.1 cm; with Pseudomonas aeruginosa it was 1.1 cm.

With `Cc1cc(=O)[nH]c(/C(=N/Nc2ccc(Cl)cc2)C(=O)c2ccc(Cl)cc2)n1`, the “Ratio ED50” value with Rattus norvegicus [1] is listed as 1.784. For the same compound, the “diameter of the inhibition zone (DIZ)” value (in the data set on Escherichia coli; in the data set with Staphylococcus aureus; in the data set on Aspergillus fumigatus; in the data set on Bacillus subtilis; with Pseudomonas aeruginosa; in data set [3]) was 0 cm in each case. In addition, the “diameter of the inhibition zone (DIZ)” value in the data set on Penicillium italicum and with Candida albicans was 0 cm each time. The compound also returned an LD50 in the data set listed under Rattus norvegicus [2] of 2.34537 mg/kg. In the data set filed under Rattus norvegicus [2], this compound came in with an LD90 of 3.12376 mg/kg. In the data set on Rattus norvegicus [4], this compound displayed an ED50 of 0.000611 mg/kg.

In the case of `Cc1cc(=O)[nH]c(/C(=N/Nc2cccc(Cl)c2)C(=O)c2ccc(Cl)cc2)n1`, the “Ratio ED50” value in the data set on Rattus norvegicus [1] came out at 1.844. For the same compound, the “diameter of the inhibition zone (DIZ)” value in the data set with Escherichia coli is on record as 0.1 cm; in the data set on Staphylococcus aureus, 0 cm; in the data set with Aspergillus fumigatus, 0 cm; in the data set with Bacillus subtilis, 0 cm; with Pseudomonas aeruginosa it was 0 cm; in data set [3], 0 cm. The “diameter of the inhibition zone (DIZ)” value in the data set on Penicillium italicum and with Candida albicans was 0 cm throughout. In the data set listed under Rattus norvegicus [2], this compound registered an LD50 of 2.13345 mg/kg. Moreover, the LD90 in the data set filed under Rattus norvegicus [2] was 2.98032 mg/kg. In the data set with Rattus norvegicus [4], this compound came in with a median effective dose (ED50) of 0.000591 mg/kg.

As for `CN(C/C=C/C#CC(C)(C)C)Cc1cccc2ccccc12` [TERBINAFINE], the “diameter of the inhibition zone (DIZ)” value stood at 1.1 cm with Aspergillus fumigatus, 1.1 cm in data set [3], 1.1 cm in the data set on Penicillium italicum and 0.6 cm in the data set with Candida albicans.

With `COc1ccc(N/N=C(\C(=O)c2ccc(Cl)cc2)c2nc(C)cc(=O)[nH]2)cc1`, the “diameter of the inhibition zone (DIZ)” value (in the data set on Escherichia coli; in the data set on Staphylococcus aureus; in the data set on Aspergillus fumigatus; in the data set with Bacillus subtilis; with Pseudomonas aeruginosa; in data set [3]) was 0 cm in each case. The “diameter of the inhibition zone (DIZ)” value in the data set with Penicillium italicum and in the data set on Candida albicans was 0 cm throughout.

Turning to `Cc1cc(=O)[nH]c(/C(=N/Nc2ccc([N+](=O)[O-])cc2)C(=O)c2ccc(Cl)cc2)n1`, in the data set on Rattus norvegicus [1], the “Ratio ED50” value amounted to 2.28. The “diameter of the inhibition zone (DIZ)” value in the data set with Escherichia coli stood at 0.1 cm; with Staphylococcus aureus, 0.6 cm; with Aspergillus fumigatus it was 0 cm; in the data set with Bacillus subtilis, 0 cm; in the data set with Pseudomonas aeruginosa, 0 cm; in data set [3], 0 cm. Besides, the “diameter of the inhibition zone (DIZ)” value in the data set on Penicillium italicum and in the data set with Candida albicans was 0 cm throughout. This compound yielded a median lethal dose (LD50) in the data set listed under Rattus norvegicus [2] of 2.34523 mg/kg. The LD90 in the data set listed under Rattus norvegicus [2] turned out to be 3.29098 mg/kg. The same compound yielded an ED50 in the data set with Rattus norvegicus [4] of 0.000478 mg/kg.

With `Cc1cc(=O)[nH]c(/C(=N/Nc2cccc([N+](=O)[O-])c2)C(=O)c2ccc(Cl)cc2)n1`, the “Ratio ED50” value in the data set with Rattus norvegicus [1] is on record as 5.798. The “diameter of the inhibition zone (DIZ)” value in the data set on Escherichia coli was found to be 0.1 cm; with Staphylococcus aureus it was 0.6 cm; in the data set on Aspergillus fumigatus, 0 cm; in the data set on Bacillus subtilis, 0.1 cm; in the data set with Pseudomonas aeruginosa, 0 cm; in [3], 0 cm. Moreover, the “diameter of the inhibition zone (DIZ)” value with Penicillium italicum and with Candida albicans was 0 cm each time. Also, the LD50 in the data set filed under Rattus norvegicus [2] was found to be 2.55348 mg/kg. Also, the LD90 in the data set filed under Rattus norvegicus [2] was determined as 3.30012 mg/kg. This compound returned an ED50 in the data set with Rattus norvegicus [4] of 0.000188 mg/kg.
